The test system of data set [1] is Mus musculus. Put plainly: Antidepressant activity in kunming mouse assessed as decrease in 5-HIAA level in thalamus at 160 mg/kg, po measured after 14 days by HPLC-ECD analysis. It counts as functional, organism-based. As to conditions: time 14.0 day. Summed up: (§1)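 Male Kunming mice dosed orally with vehicle or 160 mg kg−1 for 14 days, then killed by cervical dislocation. Brain regions dissected on ice, homogenized in 0.2 M perchloric acid with 0.1 mM EDTA and spun at 4 °C for 20 min. Supernatant analysed by HPLC-ECD at +0.50 V, mobile phase pH 3.0. Amounts given in ng g−1 as mean ± SEM, n = 12.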

The subject of data set [2] is Mus musculus. Put plainly: Antidepressant activity in kunming mouse assessed as decrease in 5-HIAA level in hippocampus at 160 mg/kg, po measured after 14 days by HPLC-ECD analysis. Type of data set: functional, organism-based. The conditions noted are these: time 14.0 day. In outline:
as §1

Data set [3] relates to Mus musculus. Kind of data set: Antidepressant activity in Kunming mouse assessed as decrease in immobility time at 40 mg/kg, po and measured after 14 days by forced swim test relative to control. It counts as functional. Further details: scale not given: the % may be the effect or the level left. The conditions noted are these: time 14 day. In outline:
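Male Kunming mice, 15–18 g, given the test compound orally for 14 days. Forced swim then done in a cylinder 25 cm high and 15 cm in diameter, water 10 cm deep at 25 ± 1 °C. Swim lasted 6 min and immobility over the final 4 min was video-scored against the vehicle group.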

Data set [4] deals with Mus musculus. Kind of data set: Antidepressant activity in kunming mouse assessed as decrease in 5-HIAA level in striatum at 160 mg/kg, po measured after 14 days by HPLC-ECD analysis. Type of data set: functional, organism-based. As to conditions: time 14.0 day. Summed up:
as §1

Data set [5] deals with T1, Melatonin receptor type 1A (Homo sapiens, UniProt P48039). Kind of data set: Agonist activity at human MT1 receptor expressed in HEK293 cells by Fluo-8 based calcium assay. It counts as functional, cell-based.
Data set [6] can be described thus: Subacute toxicity in Kunming mouse assessed as effect on spleen structure at 240 mg/kg, po administered for 14 days. Type of data set: organism-based. The conditions noted are these: in vivo, 336 h, time 14 day. In outline: (§2)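 Subacute oral study following OECD 425. Animals randomised into two groups of six. Vehicle control received 0.5% CMC-Na orally for 14 consecutive days; the treated group received 240 mg kg−1 body weight orally for 14 consecutive days.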

Data set [7] deals with Mus musculus. Kind of data set: Antidepressant activity in kunming mouse assessed as increase in dopamine level in frontal cortex at 160 mg/kg, po measured after 14 days by HPLC-ECD analysis. Type of data set: functional, organism-based. As to conditions: time 14.0 day. In outline: as §1
The subject of data set [8] is Mus musculus. Put plainly: Antidepressant activity in kunming mouse assessed as increase in 5-HT level in frontal cortex at 160 mg/kg, po measured after 14 days by HPLC-ECD analysis. Type of data set: functional, organism-based. The conditions noted are these: time 14.0 day. Summed up: as §1
The subject of data set [9] is Mus musculus. Kind of data set: Antidepressant activity in kunming mouse assessed as increase in 5-HT level in hippocampus at 160 mg/kg, po measured after 14 days by HPLC-ECD analysis. Type of data set: functional, organism-based. The conditions noted are these: time 14.0 day. In outline:
as §1

The subject of data set [10] is Mus musculus. Put plainly: Antidepressant activity in kunming mouse assessed as increase in dopamine level in hippocampus at 160 mg/kg, po measured after 14 days by HPLC-ECD analysis. It counts as functional, organism-based. The conditions noted are these: time 14.0 day. In outline: as §1
Data set [11] is described as follows: Cmax in Kunming mouse at 80 mg/kg, po administered as single dose and measured upto 24 hrs. It counts as ADME, organism-based. As to conditions: in vivo. Also noted: time < 24 hrs, dose 80 mg/kg, route po.
Data set [12] has as its target T2, Melatonin receptor type 1B (Homo sapiens, UniProt P49286).
T2 sequence (P49286 whole entry): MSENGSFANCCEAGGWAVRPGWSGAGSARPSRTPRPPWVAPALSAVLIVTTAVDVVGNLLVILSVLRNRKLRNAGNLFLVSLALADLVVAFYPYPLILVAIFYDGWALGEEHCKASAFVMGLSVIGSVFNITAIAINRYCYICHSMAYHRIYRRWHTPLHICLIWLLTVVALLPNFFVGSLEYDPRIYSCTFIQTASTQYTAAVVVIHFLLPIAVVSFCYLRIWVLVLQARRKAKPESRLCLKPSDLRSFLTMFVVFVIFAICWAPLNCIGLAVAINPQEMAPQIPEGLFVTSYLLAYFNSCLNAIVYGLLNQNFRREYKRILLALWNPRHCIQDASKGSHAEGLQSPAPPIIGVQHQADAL
Put plainly: Agonist activity at human MT2 receptor transfected in HEK293T cells co-transfected with tet-inducible luciferase reporter plasmid, pCDNA3.1(+)-CMV-betaArrestin2-tev plasmid and TANGO plasmid assessed as relative luminescence unit incubated for 24 hrs by TANGO-GPCR assay based luminescence plate reader analysis. It counts as functional, cell-based. (In a reporter assay the amount or activity of a reporter protein is the signal.)

Data set [13] in a line: AUC (0 to infinity) in Kunming mouse at 80 mg/kg, po administered as single dose and measured upto 24 hrs. It counts as ADME, organism-based. Further details: time < 24 hrs, dose 80 mg/kg, route po. As to conditions: in vivo.
Data set [14] has as its system Mus musculus. Kind of data set: Antidepressant activity in kunming mouse assessed as decrease in DOPAC level in frontal cortex at 160 mg/kg, po measured after 14 days by HPLC-ECD analysis. It counts as functional, organism-based. As to conditions: time 14.0 day. In outline:
as §1

Data set [15] can be described thus: AUC (0 to 24 hrs) in Kunming mouse at 80 mg/kg, po administered as single dose and measured upto 24 hrs. Type of data set: ADME, organism-based. As to conditions: in vivo. Also noted: time < 24 hrs, dose 80 mg/kg, route po.
Data set [16] deals with T2, Melatonin receptor type 1B. Kind of data set: Agonist activity at human MT2 receptor expressed in HEK293 cells by Fluo-8 based calcium assay. It counts as functional, cell-based.
Data set [17] can be described thus: Subacute toxicity in Kunming mouse assessed as effect on kidney structure at 240 mg/kg, po administered for 14 days. It counts as organism-based. As to conditions: in vivo, 336 h, time 14 day. In outline: as §2
The nature of data set [18]: Subacute toxicity in Kunming mouse assessed as effect on liver structure at 240 mg/kg, po administered for 14 days. As to conditions: in vivo, 336 h, time 14 day. It counts as organism-based. In outline:
as §2

Data set [19] relates to Mus musculus. Kind of data set: Antidepressant activity in Kunming mouse assessed as decrease in immobility time at 10 to 160 mg/kg, po administered two times at 1 hrs and 24 hrs and measured at last 4 mins of 6 mins test by forced swim test. Type of data set: functional, organism-based. The conditions noted are these: dose 10-160 mg/kg, time 1444.0 min. Summed up:
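Male Kunming mice, 15–18 g, housed six per cage at 22 ± 1 °C on a 12 h light/dark cycle. Oral dosing 24 h and 1 h before the test. Each mouse placed in a cylinder (25 cm high, 15 cm diameter) holding 10 cm of water at 25 ± 1 °C and made to swim 6 min; immobility over the last 4 min scored by video tracking.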

Data set [20] has as its system Mus musculus. Kind of data set: Antidepressant activity in kunming mouse assessed as increase in dopamine level in thalamus at 160 mg/kg, po measured after 14 days by HPLC-ECD analysis. Type of data set: functional, organism-based. The conditions noted are these: time 14.0 day. Summed up:
as §1

Data set [21] addresses T1, Melatonin receptor type 1A. Kind of data set: Agonist activity at human MT1 receptor transfected in HEK293T cells co-transfected with tet-inducible luciferase reporter plasmid, pCDNA3.1(+)-CMV-betaArrestin2-tev plasmid and TANGO plasmid assessed as tango arrestin recruitment incubated for 24 hrs by TANGO-GPCR assay based luminescence plate reader analysis. It counts as functional, cell-based.

A short description of data set [22]: Subacute toxicity in Kunming mouse assessed as effect on lung structure at 240 mg/kg, po administered for 14 days. Type of data set: organism-based. The conditions noted are these: in vivo, 336 h, time 14 day. In outline:
as §2

pEC50: −log10 of the molar value. The source made the active and inactive calls. The calls are words filed in the database; no cut-off is given here.

T1 sequence (P48039 whole entry): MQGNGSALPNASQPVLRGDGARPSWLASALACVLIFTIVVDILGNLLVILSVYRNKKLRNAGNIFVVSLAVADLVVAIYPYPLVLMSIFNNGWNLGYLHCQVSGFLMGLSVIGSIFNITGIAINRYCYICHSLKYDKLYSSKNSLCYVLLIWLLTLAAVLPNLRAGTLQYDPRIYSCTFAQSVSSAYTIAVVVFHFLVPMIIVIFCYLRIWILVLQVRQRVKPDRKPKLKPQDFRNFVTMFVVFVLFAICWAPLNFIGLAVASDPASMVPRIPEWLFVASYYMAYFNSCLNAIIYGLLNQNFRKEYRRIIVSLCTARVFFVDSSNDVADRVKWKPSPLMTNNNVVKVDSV

Consider `COc1cc2c(CN3CCN(C)CC3)coc2cc1C`, for which the result in the data set on Mus musculus [1], with Mus musculus [2], in the data set on Mus musculus [4], with Mus musculus [7], with Mus musculus [8] and in the data set with Mus musculus [9] was Active. In addition, the result in the data set with Mus musculus [10], with Mus musculus [14], in the data set with Mus musculus [19] and with Mus musculus [20] was Active. Further, the Activity was 26% in the data set with Mus musculus [3]; “Non-Toxic” in data set [6]; “Non-Toxic” in data set [17]; “Non-Toxic” in data set [18]; “Non-Toxic” in data set [22]. For the same compound, the pEC50 in [5] was 3.48; in data set [12], 3.52; in [16], 3.59; in data set [21], 4.68. Further, in [11], the concentration peaked (Cmax) at 1340 ng/mL. The results for the AUC in data set [13] and in data set [15] were 5620 ng·h/mL and 5400 ng·h/mL, respectively.

Broadly, the pEC50 is −log10 of the EC50, conventionally taken in molar units. Broadly, the Cmax is the peak of the concentration-time curve. The AUC is concentration integrated over time.

The values are drawn from ChEMBL document CHEMBL5108087, “Synthesis and biological evaluation of paeoveitol D derivatives as new melatonin receptor agonists with antidepressant activities” (RSC Med Chem, 2022).
